From ChEMBL document CHEMBL1212917, “Substituted E-3-(3-indolylmethylene)-1,3-dihydroindol-2-ones with antitumor activity. In depth study of the effect on growth of breast cancer cells” (2010) come the findings set out here.

The source made the active and inactive calls. The rule behind the calls is not given here.

What all share (type): functional
Test [1] can be described thus: Growth inhibition of human Ovarian cancer cells after 48 hrs. As to conditions: Cancer cell lines; for CC50: read-out: LC50 (the source's name).
The nature of test [2]: Growth inhibition of human melanoma cells after 48 hrs. As to conditions: Melanoma cell; for CC50: read-out: LC50 (the source's name).
A short description of test [3]: Growth inhibition of human CNS cancer cells after 48 hrs. As to conditions: Cancer cell lines; for CC50: read-out: LC50 (the source's name).
Test [4] is described as follows: Growth inhibition of human prostate cancer cells after 48 hrs. As to conditions: Cancer cell lines; for CC50: read-out: LC50 (the source's name).
Test [5] is described as follows: Growth inhibition of human renal cancer cells after 48 hrs. As to conditions: Cancer cell lines; for CC50: read-out: LC50 (the source's name).
Test [6] can be described thus: Growth inhibition of human colon cancer cells after 48 hrs. The conditions noted are these: Cancer cell lines; for CC50: read-out: LC50 (the source's name).
The nature of test [7]: Growth inhibition of human leukemia cells after 48 hrs. As to conditions: Leukemia cell; for CC50: read-out: LC50 (the source's name).
For test [8], the system named is MCF7. As to the kind of experiment: Antiproliferative activity against human MCF7 cells assessed as increase in tumor suppressor p53 expression at 5 uM after 20 hrs by Western blotting. A digest of the protocol: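 MCF-7 cells in RPMI 1640 with 10% FBS and 2 mM L-glutamine at 37°C, 5% CO2, plated at 2×10^4 cells/cm2. Compound added 24 h later to 5 μM (DMSO vehicle in controls) for 20 h. Lysed in HEPES pH 7.5 buffer with DTT, EDTA, CHAPS, Triton X-100 and protease inhibitors, then freeze-thawed twice. SDS-PAGE at 80 μg protein/lane and immunoblotting for total and phospho ERK1/2 and Akt, p53 and p21, with β-actin. Densitometry used for quantitation.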
(In general: A western blot detects proteins with antibodies after separation by electrophoresis.)

Test [9] is described as follows: Growth inhibition of human breast cancer cells after 48 hrs. As to conditions: Cancer cell lines; for CC50: read-out: LC50 (the source's name).
The test system of test [10] is NSCLC. In words: Growth inhibition of human NSCLC cells after 48 hrs.

As usually defined, the GI50 is the concentration that inhibits growth by half. As usually defined, the LC50 is the concentration that kills 50% of the test population. Read a high LC50 as lower toxicity. In the case of `COc1cc2c(cc1C)N(C)C(=O)/C2=C/c1c(Cl)[nH]c2ccccc12`, the GI50 in test [1] was 0.6 µM; in test [2], 0.71 µM; in test [3] it was 0.32 µM; in [4], 0.32 µM; in [5] it was 0.62 µM; in test [6], 370 nM. Moreover, the GI50 in [7] came to 260 nM; in [9], 0.3 µM; in test [10] it was 0.58 µM. Further, the CC50 in test [1] is 61.7 µM; in test [2], 51.3 µM; in [3] it was 47.9 µM; in test [4], 69.2 µM; in [5], 56.2 µM; in test [6], 46.8 µM. For the same compound, the CC50 worked out at 69.2 µM in test [7] and 57.5 µM in [9]. In addition, in [8], the outcome was Active. Besides, the LC50 in [10] was 57.5 µM.
By TGI is commonly meant the concentration at which net growth stops. On to `COc1ccc2[nH]cc(/C=C3/C(=O)Nc4ccccc43)c2c1`, for which the GI50 in [1] came to 6.31 µM; in [2] it was 6.61 µM; in test [3], 6.17 µM; in [4], 5.62 µM; in [5], 5.75 µM; in test [6], 2240 nM. The GI50 in test [7] is 2340 nM; in [9] it was 3.47 µM; in test [10], 5.13 µM. Moreover, the TGI stood at 30.2 µM in test [1]; 27.5 µM in test [2]; 28.8 µM in [3]; 24 µM in test [4]; 26.3 µM in test [5]; 15.5 µM in [6]. For the same compound, the figures for the TGI in test [7], in test [9] and in test [10] were 7.76 µM, 18.2 µM and 25.1 µM, respectively. The CC50 in [1] was 81.3 µM; in test [2], 75.9 µM; in test [3], 75.9 µM; in test [4] it was 83.2 µM; in test [5], 83.2 µM; in test [6] it was 70.8 µM. The CC50 in [7] stood at 43.6 µM; in test [9] it was 91.2 µM.
As for `COc1cc2c(cc1C)N(C)C(=O)/C2=C/c1c(Cl)n(C)c2cc(C)c(OC)cc12`, the GI50 in test [1] worked out at 18.6 µM; in test [2], 16.2 µM; in test [3] it was 10.5 µM; in test [4], 35.5 µM; in test [5], 15.8 µM; in test [6] it was 20400 nM. The figures for the GI50 in test [7], in test [9] and in test [10] were 6920 nM, 6.76 µM and 19.5 µM, respectively. For the same compound, the CC50 in test [1] was determined as 89.1 µM; in [3] it was 61.7 µM; in test [5], 77.6 µM; in test [6], 97.7 µM; in [9] it was 83.2 µM. This compound also showed an LC50 in test [10] of 93.3 µM.
